Measurements collected from several papers.
Protocols differ between the studies behind these lines.
Target: Serine/threonine-protein kinase Nek9 (NEK9, Homo sapiens, UniProt Q8TD19)
Residues used in one study (Q8TD19 1-979): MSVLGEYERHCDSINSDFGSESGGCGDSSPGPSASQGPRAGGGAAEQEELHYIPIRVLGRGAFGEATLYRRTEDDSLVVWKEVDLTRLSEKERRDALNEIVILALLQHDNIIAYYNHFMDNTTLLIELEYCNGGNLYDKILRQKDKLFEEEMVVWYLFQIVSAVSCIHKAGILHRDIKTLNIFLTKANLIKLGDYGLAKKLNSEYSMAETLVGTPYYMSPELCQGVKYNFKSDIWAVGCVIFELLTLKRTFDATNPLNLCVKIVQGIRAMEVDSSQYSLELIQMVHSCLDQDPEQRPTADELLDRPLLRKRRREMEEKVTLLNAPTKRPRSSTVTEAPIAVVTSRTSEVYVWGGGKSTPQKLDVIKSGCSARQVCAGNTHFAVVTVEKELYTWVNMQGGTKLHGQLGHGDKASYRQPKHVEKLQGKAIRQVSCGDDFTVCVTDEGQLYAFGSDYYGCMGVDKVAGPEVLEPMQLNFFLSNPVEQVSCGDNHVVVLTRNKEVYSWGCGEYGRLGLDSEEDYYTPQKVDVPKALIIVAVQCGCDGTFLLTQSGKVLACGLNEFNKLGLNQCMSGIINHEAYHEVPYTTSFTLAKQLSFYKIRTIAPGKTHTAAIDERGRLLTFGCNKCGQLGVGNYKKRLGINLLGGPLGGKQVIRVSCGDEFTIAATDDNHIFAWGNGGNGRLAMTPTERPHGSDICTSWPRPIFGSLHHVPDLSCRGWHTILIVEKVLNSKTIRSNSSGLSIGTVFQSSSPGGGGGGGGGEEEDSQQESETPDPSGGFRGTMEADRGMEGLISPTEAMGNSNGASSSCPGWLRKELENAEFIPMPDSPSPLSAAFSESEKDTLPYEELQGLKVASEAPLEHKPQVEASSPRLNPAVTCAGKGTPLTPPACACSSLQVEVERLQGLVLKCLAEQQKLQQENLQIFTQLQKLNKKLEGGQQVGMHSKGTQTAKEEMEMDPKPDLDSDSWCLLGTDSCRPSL

SMILES | assay | setting | remaining binding [%]
C[C@H]1CCN(c2nccc(-c3cnn4ncccc34)n2)C1 | binding | 1 µM | 100
Cc1cc(NC(=O)c2cccc(S(F)(F)(F)(F)F)c2)cc(-n2ccn3nc(-c4cccnc4)cc23)c1 | cell-free assay, competition with immobilised ligand | 1 µM | 100
CC1CCCN1c1nccc(-c2cnn3ncccc23)n1 (stereo not shown) | binding | 1 µM | 100
CCCOc1ccc([C@H]2[C@H](C(=O)O)[C@@H](c3ccc4c(c3)OCO4)CN2CC(=O)Nc2c(CC)cccc2CC)cc1 | cell-free assay, competition with immobilised ligand | 1 µM | 95
COc1ccnn2ncc(-c3ccnc(N(C)C)n3)c12 | binding | 1 µM | 100
COc1cnc(Nc2cccc(S(N)(=O)=O)c2)nc1N1CCN(c2ccccc2)CC1 | binding, competition with immobilised ligand | 1 µM | 83
C[C@@H](c1ccc(-n2cnc3c(N)ncnc32)cc1)N1CCc2nn(C)c(Cc3ccccc3)c2C1=O | binding, competition with immobilised ligand | 0.1 µM | 94
CNC(=O)[C@@H]1CC[C@@H](n2c(-c3ccc4cnccc4c3)nc3ccc(C(=O)NCc4cccc(C(N)=O)c4)cc32)C1 | binding, competition with immobilised ligand | 1 µM | 100
C=CC(=O)N1CCC(C(=O)NCC(=O)N2CCN(c3nc(-c4cnc(N)nc4C(F)F)nc(N4CCOCC4)n3)CC2)CC1 | binding, competition with immobilised ligand | 1 µM | 100
COc1ncc2cc3ccccc3nc2c1C#N | cell-free assay, competition with immobilised ligand | 5 µM | 95
NS(=O)(=O)c1cc(NC(=O)C2(c3ccccc3Cl)CC2)ccc1Oc1cccc(Cl)c1 | cell-free assay, competition with immobilised ligand | 1 µM | 94
Cc1cnc(Nc2ccc(C(=O)N3CCC(N4CCCC4)CC3)cc2)nc1-c1cc2ccccc2s1 | binding, competition with immobilised ligand | 1 µM | 14
O=C(Nc1c[nH]nc1C(=O)NC1CCNCC1)c1cc(F)cc(F)c1 | binding, competition with immobilised ligand | 1 µM | 100
O=C(NCCCN1CCOCC1)c1ccc(Nc2ncc(Cl)c(-c3ccc(Cl)s3)n2)cc1 | binding, competition with immobilised ligand | 1 µM | 13
c1cncc(-c2cccc(Nc3nccc(NC4CCCCC4)n3)c2)c1 | binding, competition with immobilised ligand | 10 µM | 95
C[C@H](c1ccc(F)cc1)N(Cc1cccc(C(=O)O)c1)C(=O)c1cnc2ccccc2c1 | cell-free assay, competition with immobilised ligand | 1 µM | 100
CN(C)c1nccc(-c2cnc3ncccn23)n1 | binding | 1 µM | 88
O=C(NCCCN1CCOCC1)c1ccc(Nc2nccc(-c3cc4ccccc4s3)n2)cc1 | binding, competition with immobilised ligand | 1 µM | 73
F[C@@H]1CCN(c2nccc(-c3cnn4ncccc34)n2)C1 | binding | 1 µM | 100
Cc1nc(Cc2cccc(C(F)(F)F)c2)sc1-c1ccc(C(N)=O)nc1 | cell-free assay, competition with immobilised ligand | 1 µM | 100
N[C@@H]1CCN(c2nccc(-c3cnn4ncccc34)n2)C1 | binding | 1 µM | 100
Cc1cc(-n2nc(Cc3cc(F)cc(C(F)(F)F)c3)nc2C)ccc1C(N)=O | cell-free assay, competition with immobilised ligand | 1 µM | 100
